The values below come from ChEMBL document CHEMBL3526114, “Histone deacetylase inhibitors increase human arylamine N-acetyltransferase-1 expression in human tumor cells” (Drug Metab Dispos, 2011).

The target of data set [1] is T1, NAT1 (arylamine N-acetyltransferase 1) (Homo sapiens, UniProt P18440).
T1 sequence (P18440 whole entry): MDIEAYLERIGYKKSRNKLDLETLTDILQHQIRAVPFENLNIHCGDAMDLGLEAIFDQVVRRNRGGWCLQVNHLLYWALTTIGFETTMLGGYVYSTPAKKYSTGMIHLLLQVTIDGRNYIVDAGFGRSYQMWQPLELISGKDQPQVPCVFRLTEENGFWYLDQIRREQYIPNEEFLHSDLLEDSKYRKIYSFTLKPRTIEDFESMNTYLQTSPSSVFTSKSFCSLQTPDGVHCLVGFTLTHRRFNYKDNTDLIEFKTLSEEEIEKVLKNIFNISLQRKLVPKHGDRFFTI
The data set is described as follows: Increase in NAT1 enzyme activity in human HeLa cells at 0.5 uM using p-aminobenzoic acid substrate after 24 hrs by HPLC method relative to untreated control. Conditions: probe p-aminobenzoic acid, read-out: FC. It is filed as ADME, cell-based. The gist of the method:
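HeLa cultured in RPMI 1640 with 5% FBS and treated with 0.5 μM TSA or DMSO vehicle for 24 hr at 37°C. Cells washed with PBS and sonicated in 20 mM Tris pH 7.4, 1 mM EDTA, 1 mM DTT. Lysates assayed at once for NAT1 activity by HPLC with p-aminobenzoic acid substrate. Mean ± SEM, n = 3.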

For data set [2], the system named is HeLa. The data set is described as follows: Effect on NAT1 mRNA stability in human HeLa cells assessed as slope of mRNA decay curve at 0.5 uM after 24 hrs in presence of transcription inhibitor actinomycin D by qPCR method (reference value: -0.78 +/- 0.09/hr). (In general: Real-time PCR tracks product formation cycle by cycle.)
In the next data set the test system is NAT1 mRNA. The data set is described as follows: Increase in NAT1 mRNA expression in human HeLa cells at 0.5 uM after 24 hrs by qPCR method. Format: ADME, cell-based. Conditions: read-out: FC. The gist of the method: (§1)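 After 24 hr with 0.5 μM TSA or vehicle, HeLa NATb-derived NAT1 transcript quantified by qPCR. Cycling: 95°C 10 min, then 40 cycles (NATb) or 30 (β-actin) of 95°C 15 s, 50°C 20 s, 72°C. Single product checked by melt curve and gel. Normalised to β-actin; fold change by ΔΔCT. Mean ± SEM, n = 6; t-test.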

In data set [3] the test system is HeLa. The data set is described as follows: Increase in NATb promoter activity in human HeLa cells at 0.5 uM after 24 hrs by qPCR method. Format: ADME, cell-based. The procedure, abridged:
as §1

The subject of data set [4] is HeLa. As to the kind of experiment: Induction of Sp1 recruitment to NATb promoter in human HeLa cells at 0.5 uM after 6 hrs by ChIP assay.
Data set [5] addresses T1, NAT1 (arylamine N-acetyltransferase 1). As to the kind of experiment: Increase in NAT1 enzyme activity in 100% confluent human HeLa cells at 0.5 uM using p-aminobenzoic acid substrate after 24 hrs by HPLC method relative to untreated control. It is filed as ADME, cell-based. As to conditions: probe p-aminobenzoic acid, read-out: FC. The procedure, abridged: (§2)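 HeLa seeded at 2 × 10⁵, 4 × 10⁵ or 6 × 10⁵ cells/well in 6-well plates (40, 80, 100% confluence at treatment). Treated with 0.5 μM TSA or vehicle for 24 hr. Sonicated lysates in 20 mM Tris pH 7.4, 1 mM EDTA, 1 mM DTT. NAT1 activity measured by HPLC with p-aminobenzoic acid substrate. Mean ± SEM, n = 3; Student's t-test versus vehicle.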

The subject of data set [6] is HeLa. As to the kind of experiment: Induction of acetylated histone H4 recruitment to NATb promoter in human HeLa cells at 0.5 uM after 6 hrs by ChIP assay.
The test system of data set [7] is HeLa. As to the kind of experiment: Induction of NATb Sp1 site in human HeLa cells at 0.5 uM after 24 hrs by luciferase reporter gene assay. It is filed as cell-based. A general note: A reporter such as luciferase makes a cellular process visible.
The test system of data set [8] is NATb promoter of NAT1. As to the kind of experiment: Induction of Sp1 (GC>TA) mutant recruitment to NATb promoter in human HeLa cells at 0.5 uM after 24 hrs by luciferase reporter gene assay. It is filed as cell-based. As to conditions: read-out: FC.
For data set [9], the system named is NATb promoter of NAT1. The data set is described as follows: Induction of Sp1 recruitment to NATb promoter in human HeLa cells at 0.5 uM after 24 hrs by luciferase reporter gene assay. It is filed as cell-based. As to conditions: read-out: FC.
The test system of data set [10] is HeLa. The data set is described as follows: Increase in NATa promoter activity in human HeLa cells at 0.5 uM after 24 hrs by qPCR method. It is filed as ADME, cell-based.
Data set [11] addresses T1, NAT1 (arylamine N-acetyltransferase 1). As to the kind of experiment: Increase in NAT1 enzyme activity in 40% confluent human HeLa cells at 0.5 uM using p-aminobenzoic acid substrate after 24 hrs by HPLC method relative to untreated control. As to conditions: probe p-aminobenzoic acid, read-out: FC. It is filed as ADME, cell-based. The procedure, abridged:
as §2

The test system of data set [12] is HeLa. The data set is described as follows: Induction of Sp1 recruitment to NATb promoter in human HeLa cells nuclear extracts at 0.5 uM after 24 hrs by EMSA method. It is filed as cell-based. The procedure, abridged:
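Nuclear extracts from HeLa treated with 0.5 µM TSA or vehicle. 2 µg extract incubated with 1 × 10⁵ d.p.m. ³²P probe spanning the NATb Sp1 site, 30 min at room temperature, in binding buffer pH 7.9 with poly[d(I-C)]. Competition used 100-fold excess unlabelled wild-type or mutant probe; supershift used 2 µg Sp1 antibody. Run on 5% native PAGE at 4°C; phosphorimaging.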
In general terms: Mobility shift assays separate free from complexed probe on a gel.

Data set [13] has as its system NATb promoter of NAT1. As to the kind of experiment: Induction of NATb 3657 bp fragment upstream of exon 4 in human HeLa cells at 0.5 uM after 24 hrs by luciferase reporter gene assay. It is filed as cell-based. Conditions: read-out: FC. The gist of the method: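 HeLa seeded at 1.5 × 10⁵ cells/well and left overnight, then transfected (Lipofectamine 2000) with 1 µg of a deletion series of NATb promoter–firefly luciferase constructs (length = bp upstream of exon 4). After 4 hr, 0.5 µM TSA or DMSO for 24 hr; passive lysis buffer; luciferase read-out. Mean ± SEM, n = 3; t-test.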

As for `CC(/C=C/C(=O)NO)=C\[C@@H](C)C(=O)c1ccc(N(C)C)cc1` [TRICHOSTATIN], the fold induction at 24 h, 0.5 µM in data set [1] was 3.2; with NAT1 mRNA it was 25; in data set [5], less than 1.5; in the data set with NATb promoter of NAT1 [8], less than 5; in the data set on NATb promoter of NAT1 [9], 45; in data set [11], 4.1. In addition, the fold induction at 24 h, 0.5 µM in the data set on NATb promoter of NAT1 [13] is 18. For the same compound, the Activity was -0.46 h⁻¹ in the data set on HeLa [2]; “Toxic” with HeLa [3]; “Toxic” with HeLa [4]; “Toxic” in the data set on HeLa [6]; “Toxic” in the data set on HeLa [7]; “Non-toxic” with HeLa [10]. The Activity entry with HeLa [12] is “Toxic”.
